Data reported in ChEMBL document CHEMBL3585269, “Simple structural modifications confer cytotoxicity to allobetulin” (Bioorg Med Chem, 2015).

Tests used:
[1] = Cytotoxicity against human 518A2 cells by SRB assay; assay type: functional, cell-based
Procedure, shortened: (§1)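 Photometric sulforhodamine B (SRB) read-out after 96 h of compound treatment. EC50 values are averaged from three independent experiments, each run in triplicate, and reported with a 95% confidence interval. The assay has an upper cut-off.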

[2] = tested on: HT-29; test: Cytotoxicity against human HT-29 cells by SRB assay; assay type: functional, cell-based; procedure, shortened: as §1
[3] = tested on: MCF7; test: Cytotoxicity against human MCF7 cells by SRB assay; assay type: functional, cell-based; procedure, shortened: as §1
[4] = tested on: A549; test: Cytotoxicity against human A549 cells by SRB assay; assay type: functional, cell-based; procedure, shortened: as §1
[5] = tested on: 8505C; test: Cytotoxicity against human 8505C cells by SRB assay; assay type: functional, cell-based; procedure, shortened: as §1
[6] = tested on: A2780; test: Cytotoxicity against human A2780 cells by SRB assay; assay type: functional, cell-based; procedure, shortened: as §1
[7] = Cytotoxicity against mouse NIH/3T3 cells by SRB assay; assay type: cell-based; details: NIH3T3
[8] = Homo sapiens, 518A2, read-out: EC50
[9] = Homo sapiens, HT-29, read-out: EC50
[10] = Homo sapiens, MCF7, read-out: EC50
[11] = Homo sapiens, A549, read-out: EC50
[12] = Homo sapiens, 8505C, read-out: EC50
[13] = Homo sapiens, A2780, read-out: EC50

Structure (SMILES) | EC50 [1, 8] | EC50 [2, 9] | EC50 [3, 10] | EC50 [4, 11] | EC50 [5, 12] | EC50 [6, 13] | EC50 ([1]; 518a2) | EC50 ([2]; ht-29) | EC50 ([3]; mcf7) | EC50 ([4]; a549) | EC50 ([5]; 8505c) | EC50 ([6]; a2780) | EC50 [7]
CC1(C)CC[C@]23CC[C@]4(C)[C@H](CC[C@@H]5[C@@]6(C)C=C(O)C(=O)C(C)(C)[C@@H]6CC[C@]54C)[C@H]2[C@H]1OC3 | > 30 µM | > 30 µM | > 30 µM | 23.3 µM | > 30 µM | > 30 µM |  |  |  |  |  |  | 
CC1(C)CC[C@]23CC[C@]4(C)[C@H](CC[C@@H]5[C@@]6(C)CCC(=O)OC(C)(C)[C@@H]6CC[C@]54C)[C@H]2[C@H]1OC3 | > 30 µM | > 30 µM | > 30 µM | > 30 µM | > 30 µM | > 30 µM |  |  |  |  |  |  | 
CC1(C)CC[C@]23CC[C@]4(C)[C@H](CC[C@@H]5[C@@]6(C)CC/C(=N\O)C(C)(C)[C@@H]6CC[C@]54C)[C@H]2[C@H]1OC3 |  |  |  |  |  |  | ND(Insoluble) | ND(Insoluble) | ND(Insoluble) | ND(Insoluble) | ND(Insoluble) | ND(Insoluble) | 
C=C(C)[C@@H]1CC[C@]2(C)[C@H](CC[C@@H]3[C@H]4[C@H]5OC[C@@]4(CCC5(C)C)CC[C@]32C)[C@@]1(C)CCC#N | 25.7 µM | > 30 µM | > 30 µM | 21.5 µM | > 30 µM | > 30 µM |  |  |  |  |  |  | 
CC1(C)CC[C@]23CC[C@]4(C)[C@H](CC[C@@H]5[C@@]6(C)CC[C@@H](N)C(C)(C)[C@@H]6CC[C@]54C)[C@H]2[C@H]1OC3 | 10.2 µM | 6.8 µM | 15.2 µM | 12.6 µM | 15.5 µM | 12.9 µM |  |  |  |  |  |  | 15.9 µM
CC1(C)CC[C@]23CC[C@]4(C)[C@H](CC[C@@H]5[C@@]6(C)CC[C@H](N)C(C)(C)[C@@H]6CC[C@]54C)[C@H]2[C@H]1OC3 | 5.4 µM | 6.2 µM | 10.4 µM | 7.3 µM | 7.8 µM | 6.6 µM |  |  |  |  |  |  | 7.3 µM
C=C(C)[C@@H]1CC[C@]2(C)[C@H](CC[C@@H]3[C@H]4[C@H]5OC[C@@]4(CCC5(C)C)CC[C@]32C)[C@@]1(C)CCC(=O)OC | > 30 µM | > 30 µM | > 30 µM | > 30 µM | > 30 µM | > 30 µM |  |  |  |  |  |  | 
C=C(C)[C@@H]1CC[C@]2(C)[C@H](CC[C@@H]3[C@H]4[C@H]5OC[C@@]4(CCC5(C)C)CC[C@]32C)[C@@]1(C)CCC(=O)O |  |  |  |  |  |  | ND(Insoluble) | ND(Insoluble) | ND(Insoluble) | ND(Insoluble) | ND(Insoluble) | ND(Insoluble) | 
C=C(C)[C@@H]1CC[C@]2(C)[C@H](CC[C@@H]3[C@H]4[C@H]5OC[C@@]4(CCC5(C)C)CC[C@]32C)[C@@]1(C)CCC(=O)OCC | > 30 µM | > 30 µM | > 30 µM | > 30 µM | > 30 µM | > 30 µM |  |  |  |  |  |  | 
C=C(C)[C@@H]1CC[C@]2(C)[C@H](CC[C@@H]3[C@H]4[C@H]5OC[C@@]4(CCC5(C)C)CC[C@]32C)[C@@]1(C)CCC(=O)OCCC | > 30 µM | > 30 µM | > 30 µM | > 30 µM | > 30 µM | > 30 µM |  |  |  |  |  |  | 
C=CCOC(=O)CC[C@]1(C)[C@H]2CC[C@@H]3[C@H]4[C@H]5OC[C@@]4(CCC5(C)C)CC[C@@]3(C)[C@]2(C)CC[C@H]1C(=C)C | > 30 µM | > 30 µM | > 30 µM | > 30 µM | > 30 µM | > 30 µM |  |  |  |  |  |  | 
C#CCOC(=O)CC[C@]1(C)[C@H]2CC[C@@H]3[C@H]4[C@H]5OC[C@@]4(CCC5(C)C)CC[C@@]3(C)[C@]2(C)CC[C@H]1C(=C)C | > 30 µM | > 30 µM | > 30 µM | > 30 µM | > 30 µM | > 30 µM |  |  |  |  |  |  | 
C=C(C)[C@@H]1CC[C@]2(C)[C@H](CC[C@@H]3[C@H]4[C@H]5OC[C@@]4(CCC5(C)C)CC[C@]32C)[C@@]1(C)CCC(=O)OCCCC | > 30 µM | > 30 µM | > 30 µM | > 30 µM | > 30 µM | > 30 µM |  |  |  |  |  |  | 
C=C(C)[C@@H]1CC[C@]2(C)[C@H](CC[C@@H]3[C@H]4[C@H]5OC[C@@]4(CCC5(C)C)CC[C@]32C)[C@@]1(C)CCC(=O)OCc1ccccc1 |  |  |  |  |  |  | ND(Insoluble) | ND(Insoluble) | ND(Insoluble) | ND(Insoluble) | ND(Insoluble) | ND(Insoluble) | 
CC1(C)CC[C@]23CC[C@]4(C)[C@H](CC[C@@H]5[C@@](C)(CC(=O)O)[C@H](C(C)(C)C(=O)O)CC[C@]54C)[C@H]2[C@H]1OC3 |  |  |  |  |  |  | ND(Insoluble) | ND(Insoluble) | ND(Insoluble) | ND(Insoluble) | ND(Insoluble) | ND(Insoluble) | 
COC(=O)C[C@]1(C)[C@H]2CC[C@@H]3[C@H]4[C@H]5OC[C@@]4(CCC5(C)C)CC[C@@]3(C)[C@]2(C)CC[C@H]1C(C)(C)C(=O)OC | 29.4 µM | 17.5 µM | 29.4 µM | > 30 µM | 27.1 µM | 18.1 µM |  |  |  |  |  |  | 
CCOC(=O)C[C@]1(C)[C@H]2CC[C@@H]3[C@H]4[C@H]5OC[C@@]4(CCC5(C)C)CC[C@@]3(C)[C@]2(C)CC[C@H]1C(C)(C)C(=O)OCC | 26.1 µM | 17.6 µM | 26.1 µM | 5.9 µM | 24.6 µM | 18.9 µM |  |  |  |  |  |  | 25 µM
CCCOC(=O)C[C@]1(C)[C@H]2CC[C@@H]3[C@H]4[C@H]5OC[C@@]4(CCC5(C)C)CC[C@@]3(C)[C@]2(C)CC[C@H]1C(C)(C)C(=O)OCCC | > 30 µM | 27 µM | > 30 µM | > 30 µM | > 30 µM | 22.4 µM |  |  |  |  |  |  | 
C=CCOC(=O)C[C@]1(C)[C@H]2CC[C@@H]3[C@H]4[C@H]5OC[C@@]4(CCC5(C)C)CC[C@@]3(C)[C@]2(C)CC[C@H]1C(C)(C)C(=O)OCC=C | > 30 µM | 29.2 µM | > 30 µM | > 30 µM | > 30 µM | 22.7 µM |  |  |  |  |  |  | 
C#CCOC(=O)C[C@]1(C)[C@H]2CC[C@@H]3[C@H]4[C@H]5OC[C@@]4(CCC5(C)C)CC[C@@]3(C)[C@]2(C)CC[C@H]1C(C)(C)C(=O)OCC#C | 17.4 µM | 15.7 µM | 27.2 µM | 21.1 µM | 18.7 µM | 12.5 µM |  |  |  |  |  |  | 
CCCCOC(=O)C[C@]1(C)[C@H]2CC[C@@H]3[C@H]4[C@H]5OC[C@@]4(CCC5(C)C)CC[C@@]3(C)[C@]2(C)CC[C@H]1C(C)(C)C(=O)OCCCC | > 30 µM | > 30 µM | > 30 µM | > 30 µM | > 30 µM | > 30 µM |  |  |  |  |  |  | 
CC1(C)CC[C@]23CC[C@]4(C)[C@H](CC[C@@H]5[C@@](C)(CC(=O)OCc6ccccc6)[C@H](C(C)(C)C(=O)OCc6ccccc6)CC[C@]54C)[C@H]2[C@H]1OC3 |  |  |  |  |  |  | ND(Insoluble) | ND(Insoluble) | ND(Insoluble) | ND(Insoluble) | ND(Insoluble) | ND(Insoluble) | 
CC1(C)CC[C@]23CC[C@]4(C)[C@H](CC[C@@H]5[C@@]6(C)CC[C@H](O)C(C)(C)[C@@H]6CC[C@]54C)[C@H]2[C@H]1OC3 [ALLOBETULIN] | > 30 µM | > 30 µM | > 30 µM | > 30 µM | > 30 µM | > 30 µM |  |  |  |  |  |  | 
C=C(C)[C@@H]1CC[C@]2(CO)CC[C@]3(C)[C@H](CC[C@@H]4[C@@]5(C)CC[C@H](O)C(C)(C)[C@@H]5CC[C@]43C)[C@@H]12 [BETULIN] | 28.8 µM | > 30 µM | 24.4 µM | 20.6 µM | > 30 µM | 29.3 µM |  |  |  |  |  |  | 
